The list is not random: actives were taken first. Their share in the collection is about 1.5%.
EBI2 antag: blocks human EBI2 receptor beta-arrestin signaling. P32249. EBI2 beta-arrestin recruitment, luminescence, 7a,25-OHC stimulated. inhibition, % at 5 µM. 0.81% of 360,000 active; in the data active = inhibition above about 38%;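 note: enzyme fragment complementation signal reports receptor beta-arrestin coupling in cells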
Target sequence (P32249 whole entry, looked up, the tested form may be a part): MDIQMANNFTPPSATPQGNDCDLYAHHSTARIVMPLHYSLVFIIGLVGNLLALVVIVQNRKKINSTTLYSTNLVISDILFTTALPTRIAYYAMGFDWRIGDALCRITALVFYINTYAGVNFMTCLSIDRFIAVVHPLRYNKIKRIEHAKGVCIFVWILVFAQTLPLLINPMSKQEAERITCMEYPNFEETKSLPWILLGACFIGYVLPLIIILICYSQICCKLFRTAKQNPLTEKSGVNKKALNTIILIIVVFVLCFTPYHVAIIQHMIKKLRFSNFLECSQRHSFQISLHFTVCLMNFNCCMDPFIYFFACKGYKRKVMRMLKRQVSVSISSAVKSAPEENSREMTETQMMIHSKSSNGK
APJ agonist: agonists of human APJ apelin receptor; P35414; CHO-K1 APJ PathHunter beta-arrestin, luminescence; 0% DMSO wells, 100% apelin; activation, % at 20 µM; 0.11% of 330,000 active; AID 2520;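 active = activation more than six SD over the plate average, tested at 20 µM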
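Material: CHO-K1 APJ beta-arrestin complementation cell line; Input: cell density 1000 per well; Incubation: compound stimulation 90 min at 25 °C, detection 60 min; Signal: luminescence from split beta-galactosidase complementation, Galacton Star/Emerald II substrate; Controls: DMSO-only wells as negative, 10 nM Apelin-13 as positive control.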
CCR6 antag: blocks CCL20-driven beta-arrestin recruitment at human CCR6 | CHO-K1 CCR6 PathHunter beta-arrestin, luminescence, CCL20-stimulated | inhibition, % at 20 µM | 0.49% of 340,000 active;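 active = compounds whose inhibition of the agonist-driven luminescence signal at 20 µM reaches about 50%, limit read from the data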;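 note: cells stimulated with CCL20 at 14 nM final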
APJ antagonist: antagonists of human APJ apelin receptor; P35414; CHO-K1 APJ beta-arrestin complementation, luminescence; inhibition, % at 20 µM; 0.32% of 330,000 active; AID 2521;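 active = inhibition above about 40% at 20 µM, limit read from the data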;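 note: cells challenged with 10 nM apelin-13 agonist together with compound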
CXCR6 block: inhibitors of human CXCR6 receptor; O00574; CHO-K1 PathHunter CXCR6 beta-arrestin, luminescence; inhibition, % at 20 µM; 0.36% of 360,000 active; AID 602244; in the data active = inhibition above about 34%, passing the limit was not always enough;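 note: antagonist mode with CXCL16 agonist at 10 nM final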
Target sequence (O00574 whole entry, looked up): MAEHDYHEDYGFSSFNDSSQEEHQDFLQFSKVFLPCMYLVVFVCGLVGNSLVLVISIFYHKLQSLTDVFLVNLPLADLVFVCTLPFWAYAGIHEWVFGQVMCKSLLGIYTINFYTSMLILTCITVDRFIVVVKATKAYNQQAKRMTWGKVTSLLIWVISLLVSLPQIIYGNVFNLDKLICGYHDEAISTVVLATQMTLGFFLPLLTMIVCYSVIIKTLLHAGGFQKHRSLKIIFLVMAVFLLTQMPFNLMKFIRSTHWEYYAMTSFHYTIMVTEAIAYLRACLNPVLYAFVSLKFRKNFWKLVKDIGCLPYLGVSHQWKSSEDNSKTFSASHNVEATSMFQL
Of the large screens only hits and unclear results are named; the others gave an inactive call.

Fc1cccc(Cl)c1C1SCc2nc3ccccc3n21 (configuration not stated)	none (no result: APJ agonist, CCR6 antag, APJ antagonist)
CN(C)c1nc(N/N=C/c2ccccc2O)nc(Nc2ccc(F)cc2)n1	CCR6 antag 71, CXCR6 block 68
CC(C)(C)c1ccc(/C=C/C(=O)N2CCCCC2)cc1	none (no result: APJ agonist, APJ antagonist)
O=C(c1ccccc1)N(Cc1ccccc1)c1ccccn1	none
Cc1cc2nc(-c3nnnn3C3CCCCC3)c(=O)[nH]c2cc1C	none (no result: APJ agonist, CCR6 antag, APJ antagonist)
CS(=O)(=O)c1ncc(Cl)c(C(=O)Nc2ccc3ccccc3c2)n1	EBI2 antag 57, CCR6 antag 81, CXCR6 block 70 (no result: APJ agonist, APJ antagonist)
Cc1cccc2c(N=Nc3ccc(S(=O)(=O)Nc4cccc(Cl)c4)cc3[N+](=O)[O-])c(O)[nH]c12	CCR6 antag 58
Cc1ccc(S(=O)(=O)Nc2ccccc2)cc1[N+](=O)[O-]	none (no result: APJ agonist, APJ antagonist)
CN(C)S(=O)(=O)c1cccc(C(=O)Nc2ccc3c(c2)CCC3)c1	none
CCN(CC(=O)Nc1ccc(OC(F)F)cc1)C1CCCCC1	none
O=C1C2C(C(=O)N1/N=C/c1cc(Br)cc([N+](=O)[O-])c1O)C1C=CC2C12CC2 (configuration not stated)	CCR6 antag 52
CCOC(=O)[C@]12CCC=C1N(Cc1ccccc1)C(=O)[C@H](CC(=O)N1CCOCC1)C2	none (no result: APJ agonist, CCR6 antag, APJ antagonist)
O=[N+]([O-])c1c(NCCCO)cc(SCc2ccco2)c2nonc12	CCR6 antag 63.0
C[C@@H]1[C@@H](Sc2ccccc2)CC(=O)O[C@@H]1c1ccc(-c2ccccc2)cc1	none
COc1cccc(C(=O)C(=O)N2CCN(C(=O)OCc3ccccc3)CC2)c1	none (no result: APJ agonist, CCR6 antag, APJ antagonist, CXCR6 block)
N#C/C(=C\c1c[nH]c2ccccc12)C(N)=O	none
Nc1cccc2c1C(=O)N(C(=O)/C=C/c1cccc(Br)c1)C2=O	CCR6 antag 64, CXCR6 block 38 (no result: APJ agonist, APJ antagonist)
COc1ccc(CNC(=O)CC[C@H]2O[C@@H](n3ccc(=O)[nH]c3=O)[C@H](O)[C@@H]2O)cc1	none (no result: APJ agonist, CCR6 antag, APJ antagonist)
CN(C)C(CNc1ccc(C(F)(F)F)cn1)c1ccccc1 (configuration not stated)	CCR6 antag 63
CN1CCN(C(=O)c2cc(=O)c3cc(Cl)ccc3o2)CC1	none
O=[N+]([O-])c1ccc(Sc2cccc[n+]2[O-])c2nonc12	EBI2 antag 58, CCR6 antag 115, CXCR6 block 110 (no result: APJ agonist, APJ antagonist)
CCN(C(=S)Nc1ccc(OC(F)F)cc1)C1CCCCC1	EBI2 antag 47
CC(=O)C1CCC2C3C=CC4=CC(=O)CCC4(C)C3CCC12C (configuration not stated)	none (no result: APJ agonist, CCR6 antag, APJ antagonist)
Cc1c(C(=O)Nc2nc3ccccc3[nH]2)oc2ccccc12	CCR6 antag 56
COC(=O)C1=CN(c2ccc(OC)cc2OC)C(N)=C(C#N)C1c1ccccc1F (configuration not stated)	none (no result: APJ agonist, CCR6 antag, APJ antagonist, CXCR6 block)
COC(=O)C[C@@H]1C=C[C@H](NC(=O)Nc2ccc(F)cc2)[C@@H](CO)O1	none (no result: APJ agonist, CCR6 antag, APJ antagonist, CXCR6 block)
C[C@H](CO)N1C[C@H](C)[C@@H](CN(C)C(=O)Nc2ccc(C(F)(F)F)cc2)Oc2c(NC(=O)Nc3ccc(C(F)(F)F)cc3)cccc2C1=O	EBI2 antag 43
O=C(NCc1ccccc1)C(c1ccco1)N1CCN(c2ccccc2F)CC1 (configuration not stated)	none (no result: APJ agonist, CCR6 antag, APJ antagonist, CXCR6 block)
Cc1ccc(OCCN2C(=O)C(=O)c3cc(C)ccc32)cc1	CCR6 antag 51.7
Cc1ccc(/C=C/C(=O)NCCc2ccccc2)o1	CCR6 antag 83
CCCNC(=O)c1cc2c(c(-c3cccc(-c4ccccc4F)c3)n1)[C@@H](CCO)N(C(=O)CC1CC1)C2	none (no result: APJ agonist, CCR6 antag, APJ antagonist)
O=C(NCCc1ccccc1Cl)c1cc(COc2ccc(F)cc2F)on1	EBI2 antag 57
CC(=O)n1cc(C(C[N+](=O)[O-])SCCN)c2ccccc21 (configuration not stated)	CCR6 antag 60
NS(=O)(=O)c1ccc(CCNC(=O)C2CCN(S(=O)(=O)c3ccc(Br)s3)CC2)cc1	none
O=C(CSc1ccc(Br)cc1)N1CCOCC1	none
CCc1n[nH]c(=S)n1/N=C/c1cc(OC)cc([N+](=O)[O-])c1O	CCR6 antag 62.4, APJ antagonist 41.5
CN(C)c1ccc(C=c2c3ccccc3n3c2c2c([n+]3C)CCCC2)cc1	CXCR6 block 45 (no result: APJ agonist, APJ antagonist)
O=C1C=CC2(O[C@H](c3ccccc3)[C@@H](c3ccccc3)O2)[C@H](Sc2ccccc2O)C1	EBI2 antag 72, CCR6 antag 104, CXCR6 block 94 (no result: APJ agonist, APJ antagonist)
COC1=C/C(=C/c2c(O)c(C#N)c3ccccn23)C=CC1=O	CCR6 antag 56
CCOc1cc(/C=C2\CN(C)C/C(=C\c3ccc(O)c(OCC)c3)C2=O)ccc1O	CCR6 antag 57
NS(=O)(=O)c1ccc(NCc2cc(Cl)ccc2OCc2ccccc2F)cc1	CCR6 antag 54
CCOC(=O)c1ccc(N=c2sc(C(=O)OC)cc(=O)n2Cc2ccc3c(c2)OCO3)cc1	EBI2 antag 73
COc1ccc([N+](=O)[O-])c(S(=O)(=O)c2ccccc2)n1	CCR6 antag 65, CXCR6 block 59
CCOc1ccc(C(=O)NC(=S)N(Cc2ccccc2)Cc2ccccc2)cc1	none (no result: APJ agonist, APJ antagonist)
CCc1nc2ccc(C(=O)NCCCn3ccnc3)cn2c1N(CC)CCOC	none (no result: APJ agonist, CCR6 antag, APJ antagonist)
CC(=NNc1nc2ccccc2s1)c1ccncn1	EBI2 antag 55, CCR6 antag 54, CXCR6 block 45 (no result: APJ agonist, APJ antagonist)
CC1=C(C(=O)N(C(C)C)C(C)C)CC(CC(=O)NC(c2ccccc2)c2ccccc2)C(=O)N1CCC1=CCCCC1 (configuration not stated)	none (no result: APJ agonist, CCR6 antag, APJ antagonist)
Cc1ccc(/C=C/c2nnc(-c3cccc(C)c3)o2)cc1	none
O=C(Nc1cccc2c1CCCC2)c1cc(C2CCCCN2S(=O)(=O)c2cccs2)on1 (configuration not stated)	none (no result: APJ agonist, CCR6 antag, APJ antagonist)
Cc1cccc(C2CC3(CC(C)(C)NC(=S)N3)Oc3cc(O)ccc32)c1 (configuration not stated)	none
CC(C)c1cccc(-c2csc(C(C)(O)c3ccncc3)n2)c1 (configuration not stated)	none (no result: APJ agonist, CCR6 antag, APJ antagonist)
CN(C)C(=S)N=Nc1[nH]c2ccccc2c1O	CCR6 antag 63 (no result: EBI2 antag, CXCR6 block)
COC(=O)C1=C(C)N(Cc2ccc(C)cc2)C(=O)/C1=C\c1ccc(O)c(OC)c1	CXCR6 block 36
O=C(COc1ccc2ccccc2c1)N1CCNCC1	none
O=C(Nc1ccccc1)c1cc(C2CCCCN2C(=O)c2cccs2)on1 (configuration not stated)	none (no result: APJ agonist, CCR6 antag, APJ antagonist)
O=S1(=O)CC(N2CCN(c3ccccn3)CC2)CN1Cc1ccccc1 (configuration not stated)	none (no result: APJ agonist, CCR6 antag, APJ antagonist)
CCN1C(=N)N(c2ccccc2)C(=O)C(CC)(CC)C1=O	none (no result: APJ agonist, APJ antagonist)
CNc1cc(-c2ccc(O)cc2C)ncn1	none (no result: APJ agonist, CCR6 antag, APJ antagonist)
Cc1ccc(O)c(C2=NNC(c3ccc(Cl)cc3)C2)c1 (configuration not stated)	APJ antagonist 70.3
CCCC(=O)NC1=C(Cl)C(=O)c2ccccc2C1=O	CCR6 antag 107, CXCR6 block 99 (no result: APJ agonist, APJ antagonist)
Cc1ccc(C(O)c2ncc(-c3cccc4ccccc34)[nH]2)c(C)c1 (configuration not stated)	none (no result: APJ agonist, CCR6 antag, APJ antagonist)
O=[N+]([O-])c1ccc(N/N=C/c2ccc[nH]2)cc1	CCR6 antag 55 (no result: APJ agonist, APJ antagonist)
